Data published in PMC4828309 (European journal of immunology, 2016).
Entries after “also recorded” stand apart in the source; their conditions may differ. No end group written: not given here.

What was measured:
DQ2-8 [1] = assay: Peptide elution and HPLC-MS/MS, DQ2-8; set-up: species or system human; details: 293T DQ2-8+Ii+DM, 2 independent experiments
Summary of the method: (§1)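 About 1×10^9 sorted, stably transduced 293T cells expressing DQ+Ii or DQ+Ii+DM were lysed. DQ was captured with anti-DQ mAb SPVL3 on protein A beads. Bound peptides were eluted, separated by HPLC and sequenced by HPLC-MS/MS. Nested Ii-derived peptides were assigned to the CLIP1 core or the CLIP2 register. Results come from 2 independent experiments.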

DQ8 [2] = assay: Peptide elution and HPLC-MS/MS, DQ8; set-up: species or system human; details: 293T DQ8+Ii+DM, 2 independent experiments
Summary of the method: as §1

DQ2 [3] = assay: Peptide elution and HPLC-MS/MS, DQ2; set-up: species or system human; details: 293T DQ2+Ii+DM, 2 independent experiments
Summary of the method: as §1

DQ8-2 [4] = assay: Peptide elution and HPLC-MS/MS, DQ8-2; set-up: species or system human; details: 293T DQ8-2+Ii+DM, 2 independent experiments
Summary of the method: as §1

DQ1 [5] = assay: Peptide elution and HPLC-MS/MS, DQ1; set-up: species or system human
Summary of the method: as §1

DQ molecules = assay: Peptide elution and HPLC-MS/MS, several DQ molecules reported together; set-up: species or system human
Summary of the method: as §1

DQ1 [6] = assay: Cell surface CLIP by flow cytometry, 293T cells expressing DQ1; assay type: cell-based, human; details: 293T DQ1, even in the absence of DM, CerCLIP.1 mAb
Summary of the method: (§2)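 Human 293T cells (no endogenous Ii, DM or DQ) were lentivirally transduced with full-length DQ α/β (T2A-linked, GFP vector), Ii, and DM (mCherry vector). They were sorted for GFP, DQ and mCherry. Surface staining used PerCP-Cy5.5 Cer.CLIP1 and biotinylated SPVL3 anti-DQ with streptavidin-APC or -PE-Cy7. Gating was on matched GFP/mCherry levels. Read-outs were MFI and the CLIP/DQ MFI ratio with vs without DM, from 3 independent experiments, mean + SD.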

DQ2-8 [7] = assay: Cell surface CLIP by flow cytometry, 293T cells expressing DQ2-8 trans-dimer; assay type: cell-based, human
Summary of the method: as §2

DQ6 [8] = assay: Cell surface CLIP by flow cytometry, 293T cells expressing DQ6; assay type: cell-based, human; details: CerCLIP.1 mAb
Summary of the method: as §2

DQ2 [9] = assay: Cell surface CLIP by flow cytometry, 293T cells expressing DQ2; assay type: cell-based, human
Summary of the method: as §2

DQ6 [10] = assay: Peptide elution and HPLC-MS/MS, DQ6; set-up: species or system human; details: 293T DQ6+Ii+DM, 2 independent experiments
Summary of the method: as §1

DQ alleles in T2 cells = assay type: cell-based, human; details: T2 lymphoblastoid cells, absence or presence of HLA-DM, flow cytometry
Summary of the method: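 Human B-cell hybrid T2 line (endogenous Ii, MHC class II region deleted) expressing each DQ allele with or without HLA-DM. Cells surface-stained with PerCP-Cy5.5 anti-CLIP (Cer.CLIP1) and biotinylated anti-DQ (SPVL3) detected by streptavidin-APC or -PE-Cy7, alongside isotype-matched controls. Analysed by flow cytometry.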

DQ8 [11] = assay: Cell surface CLIP by flow cytometry, 293T cells expressing DQ8; assay type: cell-based, human
Summary of the method: as §2

DQ8-2 [12] = assay: Cell surface CLIP by flow cytometry, 293T cells expressing DQ8-2 trans-dimer; assay type: cell-based, human
Summary of the method: as §2

DQ8 βT89G = assay: Cell surface CLIP by flow cytometry, 293T cells expressing DQ8 βT89G mutant; assay type: cell-based, human; details: 293T + Ii, with vs without DM; βT89G disrupts one H-bond; CLIP/DQ ratio
DQ8 βE86A = assay: Cell surface CLIP by flow cytometry, 293T cells expressing DQ8 βE86A mutant; assay type: cell-based, human; details: 293T + Ii, with vs without DM; βE86A disrupts two H-bonds; CLIP/DQ ratio
[13] = test system: DQ2 with Gly at position 53; details: ref [22]; cited from earlier work
sDQ6 = assay: FP assay of CLIP dissociation from sDQ6; assay type: binding, human; details: 50 nM sDQ6-^488CLIP, sDM 0 to 2000 nM, 37°C, pH 5.0
Summary of the method: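 sDQ6 secreted by lentivirus-transduced 293T cells, purified by His-resin then anti-DQ affinity, and thrombin-cleaved overnight. It was loaded with Alexa 488-labelled CLIP (1:5) plus 100 nM sDM for 3 h at 37°C in pH 5.0 citrate-phosphate/NaCl/Tween buffer, then spin-desalted. 50 nM complex, 0–2000 nM sDM and 100 μM unlabelled CLIP1 were read by FP at 37°C. FP was normalised to free-peptide background; rate enhancement was expressed relative to no-DM rate.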

[14] = molecular target: soluble recombinant HLA-DQ8 (human); assay: fluorescence polarisation
[15] = molecular target: soluble recombinant HLA-DQ6 (human); assay: fluorescence polarisation

LPKPPKPVSKMRMATPLLMQA [CLIP1]
CLIP1 in peptide eluate, with DM (DQ2-8 [1]): detected | CLIP1 in peptide eluate, with DM (DQ8 [2]): detected | CLIP1 in peptide eluate, with DM (DQ2 [3]): detected | CLIP1 in peptide eluate, with DM (DQ8-2 [4]): detected | CLIP peptides in eluate, no DM (DQ1 [5]; 293T DQ1+Ii without DM): detected | CLIP peptides in eluate, with DM (DQ1 [5]; 293T DQ1+Ii+DM): not in samples co-expressing DM

PSSGLGVTKQDLGPVPM [CLIPc, reference compound]
CLIPc detection in eluates (DQ molecules; DQ samples from 293T cells): detected by HPLC-MS/MS from all of the samples (DQ2, DQ2-8 and DQ8-2), except DQ8

CLIP: Class II associated invariant chain peptide; Ii-derived, endogenous on DQ-expressing cells (Ac-VSK(Alexa Fluor 488)MRMATPLLMQ)
Cell surface CLIP level, no DM (DQ1 [6]): no detectable CLIP peptide | Cell surface CLIP upon DM co-expression (DQ2-8 [7]; 293T DQ2-8+Ii+DM, CerCLIP.1 mAb, flow cytometry, 3 independent experiments): retain high levels of cell surface CLIP | Cell surface CLIP level, no DM (DQ2-8 [7]; 293T DQ2-8+Ii, absence of DM, CerCLIP.1 mAb, flow cytometry, MFI): high | Reduction in cell surface CLIP by DM (DQ2-8 [7]; 293T cells co-expressing DM with DQ2-8): little or no reduction in CLIP levels | Cell surface CLIP upon DM co-expression (DQ6 [8]; 293T DQ6+Ii+DM, 3 independent experiments): complete loss of cell surface CLIP | Cell surface CLIP level, no DM (DQ6 [8]; 293T DQ6+Ii, absence of DM, MFI): high | DM editing of CLIP upon DM co-expression (DQ2 [9]; 293T DQ2+Ii+DM, CerCLIP.1 mAb, flow cytometry, 3 independent experiments): relatively resistant to DM editing | Cell surface CLIP level, no DM (DQ2 [9]; 293T DQ2+Ii, absence of DM, CerCLIP.1 mAb, flow cytometry, MFI): high | DM editing resistance relative to DQ8 and DQ2-8 (DQ2 [9]; 293T, DQ2): less striking | CLIP in peptide eluate, with DM (DQ6 [10]): not detected | DM editing of CLIP in T2 cells (DQ alleles in T2 cells): consistent with those obtained with 293T cells | CLIP peptides eluted, no DM (DQ molecules; 293T DQ+Ii without DM, all DQ alleles, 2 independent experiments): prominently presented by all DQ alleles | Cell surface CLIP upon DM co-expression (DQ8 [11]; 293T DQ8+Ii+DM, CerCLIP.1 mAb, flow cytometry, 3 independent experiments): retain high levels of cell surface CLIP | Cell surface CLIP level, no DM (DQ8 [11]; 293T DQ8+Ii, absence of DM, CerCLIP.1 mAb, flow cytometry, MFI): high | Reduction in cell surface CLIP by DM (DQ8 [11]; 293T cells co-expressing DM with DQ8): little or no reduction in CLIP levels | Cell surface CLIP upon DM co-expression (DQ8-2 [12]; 293T DQ8-2+Ii+DM, CerCLIP.1 mAb, flow cytometry, 3 independent experiments): retain high levels of cell surface CLIP | Cell surface CLIP level, no DM (DQ8-2 [12]; 293T DQ8-2+Ii, absence of DM, CerCLIP.1 mAb, flow cytometry, MFI): high | DM editing resistance relative to DQ8 and DQ2-8 (DQ8-2 [12]; 293T, DQ8-2 trans-dimer): less striking

DM: non-classical MHC protein HLA-DM catalyzing CLIP release and peptide exchange
Change in DM sensitivity of DQ8 mutant (DQ8 βT89G): little change in DM sensitivity | Change in DM sensitivity of DQ8 mutant (DQ8 βE86A): partially restore sensitivity to DM | DM sensitivity after Gly insertion at α53 of DQ2 [13]: restored DM sensitivity; also recorded: marked increase in DM-mediated rate enhancement in the dissociation of a DQ2 binding peptide | DM editing of CLIP in T2 cells (DQ alleles in T2 cells): DQ2 and DQ2-8 were less sensitive to DM than DQ8 | Dissociation rate versus DM concentration (sDQ6): Peptide dissociation rates increased with increasing DM concentration; also recorded: rates appeared to saturate with increasing DM concentration | Hierarchy of DM sensitivity among DQ molecules (DQ8 [11]; 293T DQ+Ii+DM, DQ8 compared with DQ2-8, DQ2, DQ8-2): DQ8 being the least sensitive, followed by DQ2-8, DQ2, and DQ8-2

B1: Alexa Fluor 488-labeled N-acetylated CLIP peptide (peptide)
peptide: Ac-VSK(Alexa Fluor 488)MRMATPLLMQ
intrinsic half-life of the complex [14]: 58 h | intrinsic half-life of the complex [15]: 7 h
